From ChEMBL document CHEMBL1141778, “Iminosugar-producing Thai medicinal plants” (J Nat Prod, 2005)
Calls of active or inactive are those of the source. The rule behind the calls is not given here.

What was measured:
[1] = Inhibition of alpha-L-fucosidase
How it was run: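 Bovine epididymis alpha-L-fucosidase at pH 5.5 with the matching p-nitrophenyl glycoside as substrate. The reaction was stopped with 400 mM Na2CO3, and released p-nitrophenol was read at 400 nm.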

[2] = Inhibition of bovine liver beta-galactosidase; set-up: species or system Bos taurus
How it was run: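 Bovine liver beta-galactosidase at pH 6.8 with the matching p-nitrophenyl glycoside substrate. Stopped by adding 400 mM Na2CO3; released p-nitrophenol was measured at 400 nm.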

Prunus dulcis = test: (§1) Inhibition of almond beta-glucosidase
How it was run: (§2)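 The substrate was the matching p-nitrophenyl glycoside. Reactions were terminated with 400 mM Na2CO3, and liberated p-nitrophenol was measured spectrophotometrically at 400 nm.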

[3] = target: T1, Sucrase-isomaltase, intestinal (Rattus norvegicus, UniProt P23739); test: Inhibition of rat intestinal isomaltase
T1 sequence (P23739 1-1013 limits assumed): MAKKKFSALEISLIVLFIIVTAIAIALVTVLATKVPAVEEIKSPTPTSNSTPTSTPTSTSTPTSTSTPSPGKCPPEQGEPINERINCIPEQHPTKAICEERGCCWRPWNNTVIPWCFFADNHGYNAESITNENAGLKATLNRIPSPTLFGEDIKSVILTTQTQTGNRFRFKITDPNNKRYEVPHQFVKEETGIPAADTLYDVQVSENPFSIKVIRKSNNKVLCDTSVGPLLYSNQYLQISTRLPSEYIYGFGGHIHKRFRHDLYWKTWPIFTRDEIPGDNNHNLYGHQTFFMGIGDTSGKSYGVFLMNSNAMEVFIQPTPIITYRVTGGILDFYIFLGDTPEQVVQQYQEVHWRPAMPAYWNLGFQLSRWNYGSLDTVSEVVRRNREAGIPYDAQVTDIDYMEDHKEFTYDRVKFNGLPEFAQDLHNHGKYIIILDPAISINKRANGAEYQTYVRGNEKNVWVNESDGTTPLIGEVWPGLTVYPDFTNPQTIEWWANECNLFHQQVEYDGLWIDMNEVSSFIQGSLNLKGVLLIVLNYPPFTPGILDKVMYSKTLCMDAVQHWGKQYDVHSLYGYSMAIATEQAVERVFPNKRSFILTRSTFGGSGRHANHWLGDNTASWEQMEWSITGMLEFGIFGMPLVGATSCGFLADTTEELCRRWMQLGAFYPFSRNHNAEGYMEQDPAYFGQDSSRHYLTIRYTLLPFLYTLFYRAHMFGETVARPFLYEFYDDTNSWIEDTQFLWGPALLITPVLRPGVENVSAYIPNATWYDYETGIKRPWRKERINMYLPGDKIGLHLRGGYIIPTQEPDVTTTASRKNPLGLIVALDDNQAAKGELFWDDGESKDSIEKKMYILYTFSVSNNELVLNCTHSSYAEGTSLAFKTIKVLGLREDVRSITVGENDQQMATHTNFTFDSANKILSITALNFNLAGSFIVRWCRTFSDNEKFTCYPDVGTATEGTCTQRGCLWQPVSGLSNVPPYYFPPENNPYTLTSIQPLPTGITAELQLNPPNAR
T1 sequence (P23739 1014-1841 limits assumed): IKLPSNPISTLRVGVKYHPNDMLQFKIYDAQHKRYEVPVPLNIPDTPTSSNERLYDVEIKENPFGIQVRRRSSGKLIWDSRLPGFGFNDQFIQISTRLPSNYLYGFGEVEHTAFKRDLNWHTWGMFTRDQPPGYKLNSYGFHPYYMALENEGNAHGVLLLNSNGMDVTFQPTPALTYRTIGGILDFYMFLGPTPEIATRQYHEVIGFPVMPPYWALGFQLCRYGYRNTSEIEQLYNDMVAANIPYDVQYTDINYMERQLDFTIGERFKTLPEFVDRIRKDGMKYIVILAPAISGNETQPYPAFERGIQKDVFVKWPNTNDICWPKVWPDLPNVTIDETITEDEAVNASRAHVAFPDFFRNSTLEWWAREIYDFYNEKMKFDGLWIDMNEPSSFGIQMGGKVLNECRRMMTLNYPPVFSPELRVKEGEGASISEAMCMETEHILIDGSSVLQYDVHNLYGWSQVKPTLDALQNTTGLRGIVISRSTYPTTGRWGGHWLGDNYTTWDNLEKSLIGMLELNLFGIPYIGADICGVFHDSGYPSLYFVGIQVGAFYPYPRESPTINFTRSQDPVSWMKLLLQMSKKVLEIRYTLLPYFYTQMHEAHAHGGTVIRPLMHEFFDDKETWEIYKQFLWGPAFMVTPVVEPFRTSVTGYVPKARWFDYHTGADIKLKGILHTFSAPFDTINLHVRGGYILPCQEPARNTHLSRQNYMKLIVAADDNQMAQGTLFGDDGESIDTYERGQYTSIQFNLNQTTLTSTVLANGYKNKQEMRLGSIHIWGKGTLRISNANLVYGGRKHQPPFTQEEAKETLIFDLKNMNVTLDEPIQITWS
How it was run: (§3)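 Enzyme source was brush border membranes prepared from rat small intestine, assayed at pH 5.8 with sucrose (sucrase) or isomaltose (isomaltase) as substrate. Released D-glucose was quantified colorimetrically with a glucose test kit.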

[4] = as §1; set-up: species or system Prunus dulcis; how it was run: as §2
[5] = target: T1, Sucrase-isomaltase, intestinal; test: Inhibition of rat intestinal sucrase; how it was run: as §3

For `OC[C@H]1O[C@H](OC[C@H]2NC[C@@H](O)[C@@H](O)[C@@H]2O)[C@H](O)[C@@H](O)[C@@H]1O`, the Ki [1] was 19 µM.
With `OC[C@H]1NC[C@@H](O)[C@@H](O)[C@@H]1O[C@@H]1O[C@H](CO)[C@@H](O)[C@H](O)[C@H]1O` the Activity [1] was “inactive”.
In the case of `OC[C@H]1N[C@H](CO)[C@@H](O[C@@H]2O[C@H](CO)[C@@H](O)[C@H](O)[C@H]2O)[C@@H]1O`, the IC50 [2] is reported as 270 µM and the Activity (Prunus dulcis) is reported as “inactive”.
In the case of `OC[C@H]1NC[C@@H](O)[C@@H](O[C@@H]2O[C@H](CO)[C@@H](O)[C@H](O)[C@H]2O)[C@@H]1O`, the Activity [1] is reported as “inactive”.
In the case of `OC[C@@H]1N[C@H](CO)[C@@H](O)[C@@H]1O`, the IC50 [3] is reported as 1000 µM, the IC50 [4] is reported as 320 µM and the IC50 [5] is reported as 1000 µM.
With `OC[C@H]1NC[C@@H](O[C@@H]2O[C@H](CO)[C@@H](O)[C@H](O)[C@H]2O)[C@@H](O)[C@@H]1O` the Activity [1] was “inactive”.
`C[C@@H]1O[C@@H](O[C@@H]2CN[C@H](CO)[C@@H](O)[C@@H]2O)[C@H](O)[C@H](O)[C@H]1O` gave a Ki [1] of 0.06 µM.
In the case of `OC[C@H]1NC[C@@H](O[C@H]2O[C@H](CO)[C@H](O)[C@H](O)[C@H]2O)[C@@H](O)[C@@H]1O`, the Activity [1] is reported as “inactive”.
With `OC[C@H]1N[C@H](CO)[C@@H](O)[C@H]1O` the IC50 [2] was 3.3 µM and the IC50 [4] was 7.8 µM.
